The values below come from ChEMBL document CHEMBL1136626, “Discovery of novel and selective IKK-beta serine-threonine protein kinase inhibitors. Part 1” (Bioorg Med Chem Lett, 2003).

Usually IC50 stands for the midpoint of a concentration-inhibition curve. By ED50 is commonly meant the midpoint of the dose-response relation.

In one assay the test system is A549. In words: In vitro concentration required to inhibit the TNF-alpha-induced RANTES production in A549 human lung epithelium cell line. The class given is functional, cell-based. In outline:
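A549 human lung epithelial cells grown in D-MEM with 10% FCS, penicillin/streptomycin and 2 mM glutamine. Cells (4×10⁴/well) pretreated 1 h with compound or vehicle (0.1% DMSO), then stimulated with 100 ng/mL TNF-α for 24 h. RANTES in supernatants measured by quantitative sandwich fluorescent immunoassay.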

Assay [1] addresses T1, Inhibitor of nuclear factor kappa-B kinase subunit beta (Homo sapiens, UniProt O14920).
T1 sequence (O14920 whole entry): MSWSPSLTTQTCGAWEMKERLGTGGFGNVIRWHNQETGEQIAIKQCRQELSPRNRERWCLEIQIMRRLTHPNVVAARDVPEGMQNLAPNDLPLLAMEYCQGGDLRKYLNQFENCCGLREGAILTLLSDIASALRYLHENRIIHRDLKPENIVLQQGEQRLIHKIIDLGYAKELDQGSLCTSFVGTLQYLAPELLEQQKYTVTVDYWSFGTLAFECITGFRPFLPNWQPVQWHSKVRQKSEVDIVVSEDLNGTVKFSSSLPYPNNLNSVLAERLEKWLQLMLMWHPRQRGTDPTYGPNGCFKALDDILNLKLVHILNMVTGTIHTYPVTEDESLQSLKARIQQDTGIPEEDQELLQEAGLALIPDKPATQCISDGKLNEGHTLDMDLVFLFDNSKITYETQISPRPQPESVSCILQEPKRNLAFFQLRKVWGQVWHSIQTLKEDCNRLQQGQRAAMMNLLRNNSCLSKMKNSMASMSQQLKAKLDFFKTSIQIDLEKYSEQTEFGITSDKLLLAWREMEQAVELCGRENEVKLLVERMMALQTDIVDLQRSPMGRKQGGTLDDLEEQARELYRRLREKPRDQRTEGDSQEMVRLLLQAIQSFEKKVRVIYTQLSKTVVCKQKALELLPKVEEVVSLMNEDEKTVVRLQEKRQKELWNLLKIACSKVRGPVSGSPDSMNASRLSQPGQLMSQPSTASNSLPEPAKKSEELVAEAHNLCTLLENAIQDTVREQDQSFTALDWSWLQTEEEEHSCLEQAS
In words: In vitro inhibitory concentration required against recombinant human IkB kinase beta (IKK-beta). In short, it runs like this:
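Recombinant His-tagged human IKK-β from baculovirus-infected insect cells, final […], with biotinylated GST-IκBα(1-54) substrate (final 0.2) in Tris-HCl pH 7.6 buffer with MgCl₂, DTT, Na₃VO₄ and BSA; DMSO final 0.25%. Started with ATP plus [γ-³³P]ATP, 2 h at rt, stopped with EDTA. Substrate captured on streptavidin plates, washed, counted by scintillation.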

Assay [2] relates to Mus musculus. In words: In vivo LPS-induced TNF-alpha production in mice after ip administration (30 min pretreatment). The class given is functional. In outline:
(§1)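 Eight-week-old female BALB/c mice given 200 (per mouse) LPS ip in saline. Compound dosed ip 30 min before LPS, or po in 10% cremophor/saline 60 min before. Blood taken under pentobarbital anaesthesia 90 min after LPS. Plasma TNFα measured by ELISA; mean of 5 mice per group used to calculate percent reduction versus LPS controls; ED₅₀ reported.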

Assay [3] has as its system Mus musculus. Nature of the assay: In vivo LPS-induced TNF-alpha production in mice after oral administration (60 min pretreatment). The class given is functional. In short, it runs like this:
as §1

In the case of `N#Cc1c(-c2ccc(C(=O)NCCN3CCCCC3)cc2)cc(-c2ccccc2O)nc1N`, the IC50 in the assay with A549 was above 50 µM; in assay [1], 0.6 µM.
With `COc1ccccc1-c1cc(-c2cccc(NC(=O)C(O)CCC(=O)O)c2)c(C#N)c(N)n1` (stereo not given), the IC50 with A549 was above 50 µM; in assay [1], above 20 µM.
Turning to `N#Cc1c(-c2cccc(NC(=O)CC(N)C(=O)O)c2)cc(-c2ccccc2O)nc1N` (stereo not given), the IC50 in the assay on A549 came to 35 µM; in assay [1], 0.6 µM.
The like results for `N#Cc1c(-c2cccc(NC(=O)CCN3CCCCC3)c2)cc(-c2ccccc2O)nc1O` were, in that order, above 50 µM and above 20 µM.
Regarding `N#Cc1c(-c2ccc([N+](=O)[O-])cc2)cc(-c2ccccc2O)nc1N`, the IC50 is above 50 µM in the assay on A549 and above 20 µM in assay [1].
The corresponding values for `N#Cc1c(-c2ccc(N3CCCCC3)c(NC(=O)CCN3CCCCC3)c2)cc(-c2ccccc2O)nc1N` are 5 µM and 2.5 µM.
As for `CN(C)c1ccc(-c2cc(-c3ccccc3O)nc(N)c2C#N)cc1NC(=O)CCN1CCCCC1.Cl`, the IC50 in the assay with A549 was found to be 8 µM; in assay [1], 0.8 µM. Moreover, the 50% effective dose (ED50) with Mus musculus [2] is 0.6 mg/kg.
In the case of `N#Cc1c(-c2cccc(NC(=O)CCCC(=O)O)c2)cc(-c2ccccc2O)nc1N`, the IC50 in the assay with A549 was above 50 µM; in assay [1] it was 1.4 µM.
For `N#Cc1c(-c2cccc(C(=O)NCCN3CCCCC3)c2)cc(-c2ccccc2O)nc1N`, the IC50 in the assay with A549 is 15 µM; in assay [1], 1.8 µM.
In the case of `N#Cc1c(-c2cccc(NC(=O)C(N)CC(=O)O)c2)cc(-c2ccccc2O)nc1N` (stereo not given), the values for the IC50 (with A549; in assay [1]) were 15 µM and 0.6 µM, respectively.
As to `N#Cc1c(-c2ccccc2C(=O)O)cc(-c2ccccc2O)nc1N`, the figures for the IC50 (in the assay on A549; in assay [1]) were above 50 µM and 0.7 µM, respectively.
`COc1cccc(O)c1-c1cc(-c2cccc(NC(=O)C(O)CCC(=O)O)c2)c(C#N)c(N)n1` (stereo not given): the IC50 in the assay with A549 was above 50 µM; in assay [1] it was 2 µM.
With `COCC(=O)Nc1cccc(-c2cc(-c3ccccc3O)nc(N)c2C#N)c1`, the IC50 in the assay with A549 is above 50 µM; in assay [1], 1.4 µM.
The like results for `N#Cc1c(-c2ccccc2C(=O)NCCN2CCCCC2)cc(-c2ccccc2O)nc1N` were, in that order, 6 µM and 0.5 µM.
The corresponding values for `N#Cc1c(-c2cccc(NC(=O)C(O)CCC(=O)O)c2)cc(-c2cc(F)ccc2O)nc1N` (stereo not given) are above 50 µM and 1.7 µM.
`Cl.N#Cc1c(-c2ccc(N3CCCC3)c(NC(=O)CCN3CCCCC3)c2)cc(-c2ccccc2O)nc1N`: the IC50 in the assay with A549 stood at 0.8 µM; in assay [1] it was 1 µM. For the same compound, the ED50 in the assay with Mus musculus [2] stood at 0.8 mg/kg; with Mus musculus [3] it was 10.1 mg/kg.
Take `N#Cc1c(-c2cccc(N)c2)cc(-c2ccccc2O)nc1N`: the values for the IC50 (with A549; in assay [1]) were above 50 µM and 20 µM, respectively.
The corresponding values for `N#Cc1c(-c2cccc(NC(=O)C(O)CCC(=O)O)c2)cc(-c2ccc(O)cc2)nc1N` (stereo not given) are above 50 µM and above 20 µM.
For the compound `COc1ccc(O)c(-c2cc(-c3cccc(NC(=O)C(O)CCC(=O)O)c3)c(C#N)c(N)n2)c1` (stereo not given), the values for the IC50 (in the assay with A549; in assay [1]) were above 50 µM and 5.3 µM, respectively.
The corresponding values for `N#Cc1c(-c2ccc(NC(=O)CCN3CCCCC3)cc2)cc(-c2ccccc2O)nc1N` are above 50 µM and 1 µM.
Take `N#Cc1c(-c2cccc(C(=O)O)c2)cc(-c2ccccc2O)nc1N`: the IC50 with A549 is above 50 µM; in assay [1], 2.5 µM.
As for `CCN(CC)c1nc(-c2ccccc2O)cc(-c2cccc(NC(=O)CCN3CCCCC3)c2)c1C#N`, the IC50 in assay [1] was above 20 µM.
Take `Cc1cccc(O)c1-c1cc(-c2cccc(NC(=O)C(O)CCC(=O)O)c2)c(C#N)c(N)n1` (stereo not given): the IC50 is above 50 µM in the assay with A549 and above 20 µM in assay [1].
Turning to `N#Cc1c(-c2cccc(NC(=O)C(O)CCC(=O)O)c2)cc(-c2ccccc2)nc1N` (stereo not given), the results for the IC50 (in the assay on A549; in assay [1]) were above 50 µM and above 20 µM, respectively.
The like results for `CC(=O)Nc1nc(-c2ccccc2O)cc(-c2cccc(NC(=O)CCN3CCCCC3)c2)c1C#N` were, in that order, 30 µM and 15 µM.
The like results for `N#Cc1c(-c2cccc(NC(=O)CCN3CCCCC3)c2)cc(-c2cccc(O)c2)nc1N` were, in that order, 10 µM and above 20 µM.
The corresponding values for `Cc1c(-c2ccccc2O)nc(N)c(C#N)c1-c1cccc(NC(=O)C(O)CCC(=O)O)c1` (stereo not given) are above 50 µM and above 20 µM.
Take `N#Cc1c(-c2cccc(NC(=O)C(O)CCC(=O)O)c2)cc(-c2cc(Cl)ccc2O)nc1N` (stereo not given): the IC50 was above 50 µM with A549 and 5.5 µM in assay [1].
On to `N#Cc1c(-c2cccc(NC(=O)C(O)CCC(=O)[O-])c2)cc(-c2ccccc2O)nc1N.[Na+]` (stereo not given), for which the IC50 in the assay with A549 worked out at 20 µM; in assay [1], 0.9 µM. The ED50 in the assay on Mus musculus [2] worked out at 1.3 mg/kg; in the assay with Mus musculus [3], 18.7 mg/kg.
Take `CN(C)c1ccc(-c2cc(-c3ccccc3O)nc(N)c2C#N)cc1`: the figures for the IC50 (in the assay on A549; in assay [1]) were above 50 µM and above 20 µM, respectively.
The corresponding values for `N#Cc1c(-c2cccc(NC(=O)CN3CCCCC3)c2)cc(-c2ccccc2O)nc1N` are 15 µM and 3 µM.
As for `N#Cc1c(-c2ccc(C(=O)O)cc2)cc(-c2ccccc2O)nc1N`, the IC50 in the assay on A549 is above 50 µM; in assay [1], 0.7 µM.
The corresponding values for `N#Cc1c(-c2ccc(NC(=O)CCCC(=O)O)cc2)cc(-c2ccccc2O)nc1N` are above 50 µM and 0.5 µM.
